Laboratory results as given in ChEMBL document CHEMBL1127570, “Synthesis and anticonvulsant properties of new benzylpyridazine derivatives” (J Med Chem, 1994).

Assays:
Mus musculus [1] = species: Mus musculus; assay: Anticonvulsant activity in mice using the maximal electroshock seizure test.; format: functional
Method in brief: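 Oral dosing of mice 30 min before maximal electroshock via corneal electrodes. Protection is abolition of the hind limb tonic extensor component.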

Mus musculus [2] = assay: Locomotor activity in maximal electroshock seizure. - indicates decrease at 100 mg/kg; format: functional
Mus musculus [3] = assay: yohimbine induced seizures by administrating sc and the compound which do not exhibit at least one clonic seizure within 60 min was recorded; Percentage of protection at 100 mg/kg per os.; format: functional; conditions: 1 h, route subcutaneous
Method in brief: (§1)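 Compound given 30 min before yohimbine 45 mg/kg sc in mice. Animals without at least one clonic seizure within 60 min count as protected. Chi-square with Yates correction.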

Mus musculus [4] = assay: Tested for NMDLA induced seizures and protection against full generalized tonic seizures was recorded; Percentage of protection at 150 mg/kg per os.; format: functional; conditions: for ED50: Mus musculus, po
Method in brief: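 Compounds given 30 min before N-methyl-D,L-aspartate 345 mg/kg sc in mice. Protection against full generalized tonic seizures recorded. Chi-square with Yates correction.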

Mus musculus [5] = assay: Locomotor activity in maximal electroshock seizure+ indicates increase at 100 mg/kg; format: functional
[6] = Central nervous system toxicity was performed by determining the median toxic dose in the rotarod test; format: organism-based; conditions: mouse, in vivo
Method in brief: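 Rotarod neurotoxicity in mice, oral dosing 30 min before assay. Failure to stay 3 min on a 3-cm wooden rod turning at 8 rpm counts as toxic.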

[7] = Protective index is the ratio between TD50 and ED50 values; format: functional
Method in brief: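 Protective index is rotarod TD50 divided by ED50. Both come from oral dosing in mice 30 min before test and are calculated by Litchfield–Wilcoxon.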

Mus musculus [8] = assay: Ability to prevent the tonic extensor component induced by 106.25 mg/kg sc of pentylenetetrazole; format: functional; conditions: route subcutaneous
Mus musculus [9] = assay: (§2) Anticonvulsant activity against bicuculline induced seizures in mice; Percentage of protection at 100 mg/kg per os.; format: functional
Method in brief: (§3)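 Mice, 10 per dose. Test drug given 30 min before bicuculline 0.81 mg/kg iv; protection against clonic seizures recorded. Line 2: single oral dose of 100 mg/kg, given as percentage of animals protected. ED50 by Litchfield–Wilcoxon; chi-square with Yates correction.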

Mus musculus [10] = assay: Tested for the abolition of the hand leg tonic extensor component of the seizure induced by a 0.96 mg/kg sc injection of strychnine; format: functional; conditions: route subcutaneous
Method in brief: (§4)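 Mice tested 30 min after compound for abolition of the tonic extensor component from strychnine 0.96 mg/kg sc. Chi-square with Yates correction; ED50 by Litchfield–Wilcoxon.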

Mus musculus [11] = assay: Anticonvulsant activity was measured using the maximal electroshock seizure test in mice. protection percentage at 100 mg/kg; format: functional; conditions: for % protection at 100 mg/kg: Mus musculus
Mus musculus [12] = assay: Yohimbine induced seizures by administrating sc and the compound which do not exhibit at least one clonic seizure within 60 min was recorded; format: functional; conditions: 1 h
Method in brief: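 Mice, 10 per dose, dosed 30 min before yohimbine 45 mg/kg sc. Animals with no clonic seizure within 60 min were counted as protected. ED50 by Litchfield–Wilcoxon; chi-square with Yates correction.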

Mus musculus [13] = species: Mus musculus; assay: (§5) Anticonvulsant activity against bicuculline induced seizures in mice; format: functional; method in brief: as §3
Mus musculus [14] = assay: Tested for the abolition of the hand leg tonic extensor component of the seizure induced by a 0.96 mg/kg sc injection of strychnine; Percentage of protection at 100 mg/kg per os.; format: functional
Method in brief: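 Oral dose of 100 mg/kg in mice, 10 per dose, given 30 min before strychnine 0.96 mg/kg sc. Protection means abolition of the hind leg tonic extensor component, given as percentage of animals protected. Chi-square with Yates correction.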

Mus musculus [15] = species: Mus musculus; assay: Tested for NMDLA induced seizures and protection against full generalized tonic seizures was recorded; format: functional
Method in brief: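 NMDLA (N-methyl-D,L-aspartate) 345 mg/kg sc injected 30 min after test drug in mice, 10 per dose; protection against full generalized tonic seizures recorded. ED50 by Litchfield–Wilcoxon; chi-square with Yates correction.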

Mus musculus [16] = assay: Yohimbine induced seizures by administrating sc and the compound which do not exhibit at least one clonic seizure within 60 min was recorded; Percentage of protection at 150 mg/kg per os.; format: functional; conditions: route subcutaneous; method in brief: as §1
Mus musculus [17] = assay: Ability to prevent the tonic extensor component induced by 106.25 mg/kg sc of pentylenetetrazole; Percentage of protection at 100 mg/kg per os.; format: functional
Method in brief: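 Mice dosed orally 30 min before pentylenetetrazole 106.25 mg/kg sc. Protection is block of the tonic extensor component. Groups of 10 mice per dose; chi-square with Yates correction; ED50 by Litchfield–Wilcoxon.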

Mus musculus [18] = species: Mus musculus; assay: as §5; format: functional; remark: listed apart in the source
Method in brief: (§6)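 Mice given compound 30 min before bicuculline 0.81 mg/kg iv (procedure after Heyer). Protection against clonic seizures recorded. Groups of 10 mice per dose; chi-square with Yates correction.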

Mus musculus [19] = assay: as §2; format: functional; method in brief: as §6; remark: listed apart in the source
Mus musculus [20] = assay: Tested for the abolition of the hand leg tonic extensor component of the seizure induced by a 0.96 mg/kg sc injection of strychnine;Percentage of protection at 100 mg/kg per os.; format: functional; method in brief: as §4

Compound	ED50 (Mus musculus [1])	Locomotor activity (Mus musculus [2])	Locomotor activity (Mus musculus [5])	TD50 [6]	PI [7]	also measured
Cc1nn2c(N)nnc2cc1Cc1ccc(F)cc1	43 mg/kg	-15%				
NC(=O)N1c2ccccc2C=Cc2ccccc21 [CARBAMAZEPINE]	5.5 mg/kg		7%	40 mg/kg	7.3	ED50 (Mus musculus [3]): 10 mg/kg; ED50 (Mus musculus [4]): 20 mg/kg; ED50 (Mus musculus [8]): 17.5 mg/kg; percent protection (Mus musculus [9]): 0%; ED50 (Mus musculus [10]): 8.5 mg/kg
Cc1nn2c(NC(=O)c3ccccc3)nnc2cc1Cc1ccccc1	35 mg/kg		7%			
Cc1ccc(Cc2cc3nnc(N)n3nc2C)cc1	22.5 mg/kg	-8%				
Cc1nn2cnnc2cc1Cc1ccccc1Cl	6 mg/kg		5%			
Cc1nnc(NNC(=O)N(c2ccccc2)c2ccccc2)cc1Cc1ccccc1			9%			% protection at 100 mg/kg (Mus musculus [11]): 15%
Cc1nn2c(N)nnc2cc1Cc1ccccc1Cl	17.4 mg/kg	-7%				
CCC1(c2ccccc2)C(=O)NC(=O)NC1=O [PHENOBARBITAL]	4.6 mg/kg		33%	33 mg/kg	7.2	ED50 (Mus musculus [12]): 17 mg/kg; ED50 (Mus musculus [13]): 20 mg/kg; percent protection (Mus musculus [14]): 0%; ED50 (Mus musculus [15]): 30 mg/kg; ED50 (Mus musculus [8]): 15 mg/kg
Cc1nn2cnnc2cc1Cc1ccccc1	9.5 mg/kg		8%	170 mg/kg	17.9	ED50 (Mus musculus [4]): 25 mg/kg; percent protection (Mus musculus [16]): 0%; pct protection (Mus musculus [17]): 20%; ED50 (Mus musculus [18]): 63 mg/kg; ED50 (Mus musculus [10]): 85 mg/kg
Cc1nnc(NNC(=O)Nc2ccccc2)cc1Cc1ccccc1Cl		-3%				% protection at 100 mg/kg (Mus musculus [11]): 33%
Cc1nn2c(N)nnc2cc1Cc1c(Cl)cccc1Cl	9.2 mg/kg		16%	410 mg/kg	44.5	ED50 (Mus musculus [4]): 14 mg/kg; ED50 (Mus musculus [12]): 76 mg/kg; ED50 (Mus musculus [18]): 93 mg/kg; ED50 (Mus musculus [8]): 76 mg/kg; ED50 (Mus musculus [10]): 34.5 mg/kg
O=C1NC(=O)C(c2ccccc2)(c2ccccc2)N1 [PHENYTOIN]	4 mg/kg	-16%		30.5 mg/kg	7.6	percent protection (Mus musculus [4]): 0%; ED50 (Mus musculus [16]; Mus musculus, sc, 1 h): 10 mg/kg; percent protection (Mus musculus [17]): 0%; percent protection (Mus musculus [19]): 0%; percent protection (Mus musculus [20]): 0%
Cc1nnc(NNC(=O)Nc2ccccc2)cc1Cc1ccccc1						percent protection (Mus musculus [11]): 0%
